Results gathered from unrelated publications.
Each line is one published result; the experiments were not run side by side.
CTSB: Cathepsin B (CTSB, Homo sapiens, UniProt P07858)
ALK: ALK tyrosine kinase receptor (ALK, Homo sapiens, UniProt Q9UM73)
FLT4: Vascular endothelial growth factor receptor 3 (FLT4, Homo sapiens, UniProt P35916)
SIRT6: NAD-dependent protein deacylase sirtuin-6 (SIRT6, Homo sapiens, UniProt Q8N6T7)
TEK: Angiopoietin-1 receptor (TEK, Homo sapiens, UniProt Q02763)
SLC47A1: Multidrug and toxin extrusion protein 1 (SLC47A1, Homo sapiens, UniProt Q96FL8)
CCR2: C-C chemokine receptor type 2 (CCR2, Homo sapiens, UniProt P41597)

SMILES | target | test | system | conditions | IC50
CCc1ccc(/C=N/n2c(C)nc3ccc(C)cc3c2=O)s1 | CTSB | enzyme activity, inhibitor |  |  | 118 µM
Cc1cccc(-c2cc(C)n[nH]2)c1 | ALK | enzyme activity, inhibitor, TR-FRET |  |  | 230 µM
Cc1cc(Nc2cc(CN3CCOCC3)c3nc(C)c(Cc4ccc(Cl)cc4F)n3n2)n[nH]1 | FLT4 | enzyme activity, inhibitor, TR-FRET |  |  | 0.025 µM
N#Cc1ccc(CONC(=O)c2ccc(C(N)=O)cc2)cc1 | SIRT6 | enzyme activity, inhibitor, fluorescence |  |  | 11.7 µM
CNC(=O)c1cc2c(Oc3ccc(NC(=O)C4(C(=O)Nc5ccc(F)cc5)CC4)cc3)ccnc2cc1OC | TEK | enzyme activity, inhibitor, radiometric |  |  | 0.032 µM
CNC[C@]1(c2ccc(F)cc2F)C[C@H]1Oc1ccc(C#N)cc1-c1cc(C)[nH]n1 (racemic) | ALK | enzyme activity, inhibitor, TR-FRET |  |  | 0.049 µM
CC(C)(C)Nc1nc(N)c(C(=O)c2ccc(Cl)cc2)s1 | Cyclin-dependent kinase 2 (CDK2, Homo sapiens, UniProt P24941) | enzyme activity, inhibitor, mobility shift |  |  | 4.9 µM
Cc1nc2ccc(Cl)cc2c(=O)n1NC1=NC(=O)CS1 | CTSB | enzyme activity, inhibitor |  |  | 74.5 µM
C=C(C)[C@H](CC=C(C)C)Cc1c(O)cc(O)c2c1O[C@H](c1ccccc1O)CC2=O | Fatty acid synthase (FASN, Gallus gallus, UniProt P12276) | enzyme activity, inhibitor, radiometric |  |  | 8.5 µM
C[C@@H]1CCO[C@H]2Cn3cc(C(=O)NCc4ccc(F)cc4F)c(=O)c(O)c3C(=O)N12 | SLC47A1 | transporter uptake, inhibitor, radiometric | HEK293 | 5 min, pH 8.5 | 6.3 µM
COc1ccc2c(Oc3ccc4c(C(=O)Nc5ccccc5N)cccc4c3)ccnc2c1 | FLT4 | enzyme activity, inhibitor |  |  | 0.009 µM
CSc1ccc(/C=C2/C(C)=C(CC(=O)O)c3cc(F)ccc32)cc1 | Dual specificity calcium/calmodulin-dependent 3',5'-cyclic nucleotide phosphodiesterase 1A (PDE1A, Homo sapiens, UniProt P54750) | enzyme activity, inhibitor |  |  | > 100 µM
CN(Cc1ccc(NC(=O)C2=Cc3cc(-c4ccc(OCCCCCO)cc4)ccc3CCC2)cc1)C1CCOCC1 | CCR2 | calcium signal, antagonist |  |  | 0.01 µM
O=C(Oc1cc(O)cc2c1C[C@@H](OC(=O)c1cc(O)c(O)c(O)c1)[C@@H](c1cc(O)c(O)c(O)c1)O2)c1cc(O)c(O)c(O)c1 | Receptor-type tyrosine-protein phosphatase C (PTPRC, Homo sapiens, UniProt P08575) | enzyme activity, inhibitor, fluorescence |  |  | 0.5 µM
CN(Cc1ccc(NC(=O)C2=Cc3cc(-c4ccc(OCCCO)cc4)ccc3CCC2)cc1)C1CCOCC1 | CCR2 | calcium signal, antagonist |  |  | 0.045 µM
CCS(=O)(=O)N1CC(CC#N)(n2cc(-c3ncnc4[nH]ccc34)cn2)C1 | SLC47A1 | transporter uptake, inhibitor, radiometric |  | 2 min | 76.7 µM
N#Cc1ccccc1CONC(=O)c1ccc(C(N)=O)cc1 | SIRT6 | enzyme activity, inhibitor, fluorescence |  |  | 52.3 µM
CN1CCN(c2ccc(Nc3ncc4cc(C#N)c(=O)n(C5CCCC5)c4n3)cc2)CC1 | Serine/threonine-protein kinase D3 (PRKD3, Homo sapiens, UniProt O94806) | enzyme activity, inhibitor |  |  | 0.0709 µM
NC(=O)c1ccc(C(=O)NOCc2ccc(Sc3ccc(Cl)cc3)c(C(F)(F)F)c2)cc1 | SIRT6 | enzyme activity, inhibitor, fluorescence |  |  | 1.51 µM
CC(C)CCNC(=O)c1csc(-c2cccc(Cl)c2Cl)n1 | Pantothenate kinase 1 (Homo sapiens, UniProt Q8TE04) | enzyme activity, inhibitor, ATP luminescence |  |  | 0.93 µM

SMILES | target | test | system | conditions | IC50
COc1cccc(-c2cc(C)[nH]n2)c1 | ALK | enzyme activity, inhibitor, TR-FRET |  |  | 170 µM
CN(Cc1ccc(NC(=O)C2=Cc3cc(-c4ccc(OCCCF)cc4)ccc3CCC2)cc1)C1CCOCC1 | C-C chemokine receptor type 5 (CCR5, Homo sapiens, UniProt P51681) | ligand displacement, radioligand |  | cell membranes | 2.7 µM
Cc1cnc(-c2ccc(-c3ccc(NC(=O)Nc4c(F)cc(F)cc4F)cc3F)c3c2C(=O)NC3)[nH]1 | TEK | enzyme activity, inhibitor |  |  | 0.0065 µM
COc1cccc(CONC(=O)c2ccc(C(N)=O)cc2)c1 | SIRT6 | enzyme activity, inhibitor, fluorescence |  |  | 6.49 µM
CCn1c(-c2nc3ccc(C(=O)N4CCCC(N)C4)cc3n2C)cc2ccccc21 (stereo not drawn) | Sodium channel protein type 5 subunit alpha (SCN5A, Homo sapiens, UniProt Q14524) | ion current, inhibitor |  |  | 31.6 µM
NS(=O)(=O)c1ccc(C(=O)NOCc2ccccc2)cc1 | SIRT6 | enzyme activity, inhibitor, fluorescence |  |  | 116 µM
CSc1nc(C)c(-c2ccnc(N[C@H]3CC[C@H](NC(=O)c4ccccc4)CC3)c2)[nH]1 | Mitogen-activated protein kinase 10 (MAPK10, Homo sapiens, UniProt P53779) | enzyme activity, inhibitor, ELISA |  |  | 1.22 µM
NC(=O)c1ccc[n+]([C@@H]2O[C@H](COP(=O)([O-])OP(=O)(O)OC[C@H]3O[C@@H](n4cnc5c(N)ncnc54)[C@H](O)[C@@H]3O)[C@@H](O)[C@H]2O)c1 | Protein mono-ADP-ribosyltransferase PARP14 (PARP14, Homo sapiens, UniProt Q460N5) | enzyme activity, inhibitor |  |  | 110 µM
C=CC(=O)Nc1ccc(N2CCC[C@@H](Nc3ncc(Cl)c(-c4c[nH]c5ccccc45)n3)C2)cc1C | Cyclin-dependent kinase 2, with cyclin A (CDK2, Homo sapiens, UniProt P24941) | enzyme activity, inhibitor, FRET |  |  | 1.1 µM
NC(=O)c1ccc(C(=O)NOCc2cc(Cl)cc(Cl)c2)cc1 | SIRT6 | enzyme activity, inhibitor, fluorescence |  |  | 2.97 µM
COC(=O)[C@@]1(c2ccc(F)cc2F)C[C@@H]1Oc1ccc(C#N)cc1-c1cc(C)[nH]n1 (racemic) | ALK | phosphorylation in cells, inhibitor, ELISA |  |  | 0.45 µM
O=[N+]([O-])C=Cc1ccc2[nH]c3ncc(Cl)cc3c2c1 | ALK | enzyme activity, inhibitor, ELISA |  |  | 3.3 µM
Cc1ccc(C(=O)Nc2ccc(Oc3cc4cnn(C)c4cc3-c3cn[nH]c3)c(F)c2)c(=O)n1-c1ccc(F)cc1 | FLT4 | enzyme activity in cells, inhibitor |  |  | > 0.316 µM
Nc1nonc1-n1cc(C(=O)N/N=C/c2ccc([N+](=O)[O-])cc2O)nn1 | SIRT6 | enzyme activity, inhibitor, fluorescence |  |  | 121 µM
O=C(NO)c1ccc(C(=O)NOCc2ccc(C(F)(F)F)cc2)cc1 | SIRT6 | enzyme activity, inhibitor, fluorescence |  |  | 8.34 µM
COc1ccc(-c2ccc3[nH]c4ncc(-c5cccc([N+](=O)[O-])c5)cc4c3c2)cc1 | ALK | enzyme activity, inhibitor, ELISA |  |  | 9.3 µM
Cc1cc(-c2ccncc2)n[nH]1 | ALK | enzyme activity, inhibitor, TR-FRET |  |  | 240 µM
NC(=O)c1ccc(C(=O)NOCc2ccc(C(F)(F)F)c(Cl)c2)cc1 | SIRT6 | enzyme activity, inhibitor, fluorescence |  |  | 1.99 µM
Nc1nonc1-n1cc(C(=O)N/N=C/c2ccc(C(F)(F)F)cc2C(F)(F)F)nn1 | SIRT6 | enzyme activity, inhibitor, fluorescence |  |  | 2.69 µM
